pIC50: −log10 of the molar value.
Tests used:
[1] = molecular target: T1, DNA topoisomerase 1 (Homo sapiens) (UniProt P11387); experiment: Inhibition of recombinant human DNA topoisomerase-1 assessed as relaxation of supercoiled DNA pBR322 at 100 uM after 30 mins by agarose gel electrophoresis relative to control
T1 sequence (whole entry): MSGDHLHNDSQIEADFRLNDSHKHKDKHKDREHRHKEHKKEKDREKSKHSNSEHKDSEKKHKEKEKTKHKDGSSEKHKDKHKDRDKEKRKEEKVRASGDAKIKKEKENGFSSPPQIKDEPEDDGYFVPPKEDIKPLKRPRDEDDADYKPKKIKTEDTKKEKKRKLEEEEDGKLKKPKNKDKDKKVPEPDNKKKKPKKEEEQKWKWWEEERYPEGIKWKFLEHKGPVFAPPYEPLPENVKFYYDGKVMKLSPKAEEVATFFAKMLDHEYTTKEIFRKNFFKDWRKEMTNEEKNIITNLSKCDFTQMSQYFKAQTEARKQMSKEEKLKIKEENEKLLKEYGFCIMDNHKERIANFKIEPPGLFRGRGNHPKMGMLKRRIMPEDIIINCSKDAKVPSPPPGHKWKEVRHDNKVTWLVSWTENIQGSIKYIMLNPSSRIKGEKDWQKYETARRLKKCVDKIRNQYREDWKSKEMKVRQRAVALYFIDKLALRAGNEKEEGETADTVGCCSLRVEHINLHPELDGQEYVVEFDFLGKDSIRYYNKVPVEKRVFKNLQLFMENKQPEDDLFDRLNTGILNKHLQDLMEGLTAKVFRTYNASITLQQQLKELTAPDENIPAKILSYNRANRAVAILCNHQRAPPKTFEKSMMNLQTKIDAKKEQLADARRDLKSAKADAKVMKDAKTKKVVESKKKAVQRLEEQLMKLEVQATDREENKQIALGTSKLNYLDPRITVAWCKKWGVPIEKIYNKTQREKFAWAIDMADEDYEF
Summary of the method: (§1)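 Relaxation assay with 100 ng pBR322 plasmid DNA and 1 unit recombinant human topo I. Buffer was 10 mM Tris–HCl pH 7.9, 150 mM NaCl, 0.1% BSA, 1 mM spermidine and 5% glycerol, incubated 37 °C for 30 min with or without compound. Products were run on a 1% agarose gel in TAE at 15 V for 7 h and stained with ethidium bromide (0.5 µg/mL) for 30 min.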

[2] = molecular target: T1, DNA topoisomerase 1 (Homo sapiens); experiment: Inhibition of recombinant human DNA topoisomerase-1 assessed as relaxation of supercoiled DNA pBR322 at 20 uM after 30 mins by agarose gel electrophoresis relative to control; summary of the method: as §1
[3] = molecular target: DNA topoisomerase 2-alpha (Homo sapiens) (UniProt P11388); experiment: Inhibition of recombinant human DNA topoisomerase-2alpha using supercoiled pBR322 plasmid DNA as substrate at 100 uM after 30 mins by agarose gel electrophoresis relative to control
Summary of the method: (§2)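 200 ng supercoiled pBR322 with 1 unit human topo II, incubated 30 min at 30 °C with or without compound in 10 mM Tris–HCl pH 7.9, 50 mM NaCl, 5 mM MgCl2, 1 mM EDTA, 1 mM ATP and 15 µg/mL BSA. Reaction was stopped with 7 mM EDTA and run on 1% agarose in TAE at 25 V. Gel was stained with ethidium bromide, visualized under UV, and supercoiled DNA quantitated densitometrically.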

[4] = molecular target: DNA topoisomerase 2-alpha (Homo sapiens) (UniProt P11388); experiment: Inhibition of recombinant human DNA topoisomerase-2alpha using supercoiled pBR322 plasmid DNA as substrate at 20 uM after 30 mins by agarose gel electrophoresis relative to control; summary of the method: as §2
DU-145 = experiment: Cytotoxicity against human DU145 cells measured on day 4 by CCK8 assay; format: functional, cell-based; conditions: DU-145, 96 h
Summary of the method: (§3)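 Cells seeded at […], grown overnight in medium with 10% FBS at 37 °C under 5% CO2. On day 2 they were serum-starved 4 h, then exposed to graded compound concentrations. On day 4 CCK-8 was added for a further 4 h and absorbance read at 450 nm. IC50 came from a four-parameter logistic fit, mean ± SD of three experiments in triplicate.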

HCT-15 = experiment: Cytotoxicity against human HCT15 cells measured on day 4 by CCK8 assay; format: functional, cell-based; conditions: HCT-15, 96 h; summary of the method: as §3
T47D = experiment: Cytotoxicity against human T47D cells measured on day 4 by CCK8 assay; format: functional, cell-based; conditions: 96 h; summary of the method: as §3
HeLa = experiment: Cytotoxicity against human HeLa cells measured on day 4 by CCK8 assay; format: functional, cell-based; conditions: 96 h; summary of the method: as §3

Sequence of DNA topoisomerase 2-alpha (Homo sapiens) (P11388 whole entry): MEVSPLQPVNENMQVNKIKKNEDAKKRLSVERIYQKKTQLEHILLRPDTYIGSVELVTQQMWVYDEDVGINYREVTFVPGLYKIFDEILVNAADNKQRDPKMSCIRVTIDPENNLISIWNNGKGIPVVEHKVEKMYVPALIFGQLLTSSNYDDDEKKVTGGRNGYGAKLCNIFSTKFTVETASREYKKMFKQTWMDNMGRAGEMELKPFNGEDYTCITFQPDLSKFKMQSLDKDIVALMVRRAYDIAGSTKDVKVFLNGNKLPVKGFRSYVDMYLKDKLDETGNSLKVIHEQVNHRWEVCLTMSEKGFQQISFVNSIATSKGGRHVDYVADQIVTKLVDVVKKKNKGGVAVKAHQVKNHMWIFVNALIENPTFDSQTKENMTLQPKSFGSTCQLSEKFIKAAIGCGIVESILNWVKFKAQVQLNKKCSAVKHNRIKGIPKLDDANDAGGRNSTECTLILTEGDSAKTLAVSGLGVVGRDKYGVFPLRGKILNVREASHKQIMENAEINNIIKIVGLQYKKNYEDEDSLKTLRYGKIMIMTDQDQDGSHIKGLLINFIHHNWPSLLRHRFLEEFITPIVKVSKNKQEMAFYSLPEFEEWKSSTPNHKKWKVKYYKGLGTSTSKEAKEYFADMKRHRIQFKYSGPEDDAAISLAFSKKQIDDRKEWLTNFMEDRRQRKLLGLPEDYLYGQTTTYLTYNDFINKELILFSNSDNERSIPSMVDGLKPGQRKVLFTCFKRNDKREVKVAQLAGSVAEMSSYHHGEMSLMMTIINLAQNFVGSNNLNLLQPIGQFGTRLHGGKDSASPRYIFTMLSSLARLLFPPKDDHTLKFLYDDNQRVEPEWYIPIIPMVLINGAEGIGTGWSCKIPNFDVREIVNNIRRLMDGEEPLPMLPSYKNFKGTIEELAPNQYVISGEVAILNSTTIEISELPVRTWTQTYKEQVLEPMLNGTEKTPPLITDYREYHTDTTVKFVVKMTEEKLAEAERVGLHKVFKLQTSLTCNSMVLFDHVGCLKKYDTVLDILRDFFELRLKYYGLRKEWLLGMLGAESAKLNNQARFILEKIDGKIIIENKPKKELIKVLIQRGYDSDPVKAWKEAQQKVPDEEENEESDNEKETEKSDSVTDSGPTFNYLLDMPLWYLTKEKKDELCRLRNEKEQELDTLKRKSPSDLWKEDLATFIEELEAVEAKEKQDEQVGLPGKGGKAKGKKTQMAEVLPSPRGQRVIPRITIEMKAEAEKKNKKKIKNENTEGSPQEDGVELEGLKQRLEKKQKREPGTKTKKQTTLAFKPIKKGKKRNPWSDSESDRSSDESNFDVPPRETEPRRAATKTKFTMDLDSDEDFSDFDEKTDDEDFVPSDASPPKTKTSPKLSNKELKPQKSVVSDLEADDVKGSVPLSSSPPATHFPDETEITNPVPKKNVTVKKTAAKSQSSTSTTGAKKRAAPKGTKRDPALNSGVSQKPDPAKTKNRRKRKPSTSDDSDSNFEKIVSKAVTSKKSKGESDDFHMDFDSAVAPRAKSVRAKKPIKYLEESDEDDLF

| SMILES | inhibition [1] | inhibition [2] | inhibition [3] | inhibition [4] | pIC50 (DU-145) | pIC50 (HCT-15) | pIC50 (T47D) | pIC50 (HeLa) |
| --- | --- | --- | --- | --- | --- | --- | --- | --- |
| Oc1cccc(-c2cc(-c3cccs3)cc(-c3cccc(O)c3)n2)c1 | 91.7% | 0% | 78.3% | 22.3% | 5.79 | 5.46 | 6.11 | 5.77 |
| Oc1ccc(-c2cc(-c3ccco3)cc(-c3ccccc3O)n2)cc1 | 83% | 0% | 84.8% | 13.6% | < 4.30 | < 4.30 | < 4.30 | < 4.30 |
| Oc1ccc(-c2cc(-c3ccco3)cc(-c3ccc(O)cc3)n2)cc1 | 100% | 0% | 92.3% | 48.4% | < 4.30 | 4.85 | 4.67 | < 4.30 |
| Oc1ccc(-c2cc(-c3cccs3)cc(-c3cccc(O)c3)n2)cc1 | 85.7% | 1.1% | 88.6% | 21.5% | 5.72 | 5.75 | 6.11 | 5.38 |
| Oc1ccccc1-c1cc(-c2cccs2)cc(-c2ccccc2O)n1 | 77.2% | 0.2% | 55.9% | 10.8% | < 4.30 | < 4.30 | < 4.30 | < 4.30 |
| Oc1ccccc1-c1cc(-c2ccco2)cc(-c2ccccc2O)n1 | 89.1% | 0.2% | 52.2% | 13.3% | < 4.30 | < 4.30 | < 4.30 | < 4.30 |
| Oc1ccc(-c2cc(-c3ccsc3)cc(-c3ccc(O)cc3)n2)cc1 | 61.7% | 7.5% | 81.2% | 57.9% | 5.69 | 5.98 | 5.75 | 5.36 |
| Oc1ccc(-c2cc(-c3ccoc3)cc(-c3ccccc3O)n2)cc1 | 30.1% | 3.9% | 69.3% | 12.8% | 4.55 | < 4.30 | < 4.30 | < 4.30 |
| Oc1cccc(-c2cc(-c3ccco3)cc(-c3cccc(O)c3)n2)c1 | 97.8% | 0% | 88.2% | 20.6% | 5.67 | 5.72 | 5.45 | 5.22 |

— ChEMBL document CHEMBL3585276, “Topoisomerase I and II inhibitory activity, cytotoxicity, and structure-activity relationship study of dihydroxylated 2,6-diphenyl-4-aryl pyridines” (Bioorg Med Chem, 2015)
